Data published in ChEMBL document CHEMBL6071188, “Synthesis and In Vivo Profiling of Desymmetrized Antimalarial Trioxolanes with Diverse Carbamate Side Chains” (ACS Med Chem Lett, 2024).
≈ marks a conversion by molar mass, not a printed value. Calls of active or inactive are those of the source. The calls are words filed in the database; no cut-off is given here.

Experiments:
Plasmodium berghei [1] = experiment: Antiplasmodial activity against Plasmodium berghei infected in female Swiss Webster mouse model assessed as survival at 10 mg/kg, po administered once daily for 2 days and measured upto 30 days; assay type: functional; settings: time 30 day
How it was run: (§1)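 Female Swiss Webster mice (~20 g) infected ip with 10^6 P. berghei-infected erythrocytes from a donor mouse. Dosing by oral gavage once daily for 1–2 days starting 1 h post-inoculation, in 10% DMSO/50% PEG400/40% of 20% HP-β-CD in water. Five mice per arm. Daily Giemsa smears from day 7, counting infected cells per 1000 erythrocytes. Body weight tracked. Euthanasia at >50% parasitemia or >15% weight loss. Followed to day 30; cure means no parasitemia at day 30. Survival reported as the day of the longest-surviving mouse.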

[2] = Solubility of the compound in PBS buffer at pH 7.4; assay type: physicochemical
[3] = Metabolic stability in human liver microsomes assessed as intrinsic clearance; assay type: ADME, Microsome; settings: for microsomal intrinsic clearance: microsomes
[4] = Toxicity in female Swiss Webster mouse infected with Plasmodium berghei assessed as drug tolerance at 10 mg/kg, po administered once daily for 2 days and measured upto 30 days; assay type: organism-based; settings: in vivo, 720 h, time 30 day; how it was run: as §1
Plasmodium berghei [5] = experiment: Antiplasmodial activity against Plasmodium berghei infected in female Swiss Webster mouse model assessed as survival at 20 mg/kg, po administered once daily for 1 day
[6] = Toxicity in female Swiss Webster mouse infected with Plasmodium berghei assessed as drug tolerance at 20 mg/kg, […]; assay type: organism-based; settings: in vivo, po
[7] = Half life in male CD1 mouse at 10 mg/kg, po measured upto 24 hrs; assay type: ADME, organism-based; settings: in vivo
[8] = Clearance in male CD1 mouse at 3 mg/kg, iv measured upto 24 hrs; assay type: ADME, organism-based; settings: in vivo
How it was run: (§2)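 Male CD1 mice, n = 3 per group, dosed IV at 3 mg/kg or PO at 10 mg/kg in 10% DMSO/50% PEG400/40% of 20% HP-β-CD in water. Samples below the limit of quantitation excluded from parameters and mean concentrations.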

[9] = AUClast in male CD1 mouse at 10 mg/kg, po measured upto 24 hrs; assay type: ADME, organism-based; settings: in vivo; how it was run: as §2
[10] = Volume of distribution at steady state in male CD1 mouse at 3 mg/kg, iv measured upto 24 hrs; assay type: ADME, organism-based; settings: in vivo; how it was run: as §2
[11] = Oral bioavailability in male CD1 mouse at 10 mg/kg measured upto 24 hrs; assay type: ADME, organism-based; settings: in vivo; how it was run: as §2
Plasmodium berghei [12] = experiment: Antiplasmodial activity against Plasmodium berghei infected in female Swiss Webster mouse model assessed as reduction in parasitemia at 20 mg/kg, po administered once daily for 2 days and measured upto 30 days by giemsa staining based microscopic analysis; assay type: functional, organism-based; settings: time 30.0 day; how it was run: as §1
Plasmodium berghei [13] = experiment: Antiplasmodial activity against Plasmodium berghei infected in female Swiss Webster mouse model assessed as cure rate at 40 mg/kg, po measured upto 30 days relative to control; assay type: functional; settings: time <= 30 day
[14] = Toxicity in female Swiss Webster mouse infected with Plasmodium berghei assessed as drug tolerance at 50 mg/kg, […]; assay type: organism-based; settings: in vivo, po; how it was run: as §1
Plasmodium berghei [15] = experiment: Antiplasmodial activity against Plasmodium berghei infected in female Swiss Webster mouse model assessed as survival at 4 mg/kg, po administered once daily for 2 days and measured upto 30 days; assay type: functional; settings: time 30 day; how it was run: as §1
[16] = Toxicity in female Swiss Webster mouse infected with Plasmodium berghei assessed as drug tolerance at 4 mg/kg, po administered once daily for 2 days and measured upto 30 days; assay type: organism-based; settings: in vivo, 720 h, time 30 day; how it was run: as §1
Plasmodium berghei [17] = experiment: Antiplasmodial activity against Plasmodium berghei infected in female Swiss Webster mouse model assessed as survival at 50 mg/kg, […]; assay type: functional; settings: route po; how it was run: as §1
Plasmodium berghei [18] = experiment: Antiplasmodial activity against Plasmodium berghei infected in female Swiss Webster mouse model assessed as survival at 20 mg/kg, po […]; assay type: functional; how it was run: as §1

Molecule | Survival (Plasmodium berghei [1]) | solubility kinetic [2] | microsomal intrinsic clearance [3] | Activity [4] | other results
NC1(CNC(=O)O[C@@H]2CCC[C@]3(C2)OOC2(O3)C3CC4CC(C3)CC2C4)CCCC1 (stereo not given in full) | 11 days | 162 µM (≈ 68.1 µg/mL) | 29.9 µL/min/mg | Non-Toxic | –
CC(C)(N)CNC(=O)O[C@H]1CCC[C@@]2(C1)OOC1(O2)C2CC3CC(C2)CC1C3 (stereo not given in full) | 30 days | 174 µM (≈ 68.6 µg/mL) | – | Non-Toxic | Survival (Plasmodium berghei [5]): 20 days; Activity [6]: Non-Toxic; t1/2 [7]: 1.44 h; CL [8]: 77 mL/min/kg; AUClast [9]: 818 ng·h/mL; microsomal CLint ([3]; liver microsomes, read-out: CLH): < 11.5 µL/min/mg; Vdss [10]: 2.5 L/kg; F [11]: 38.9%; Activity (Plasmodium berghei [12]): Active
N[C@@H]1CCN(C(=O)O[C@@H]2CCC[C@]3(C2)OOC2(O3)C3CC4CC(C3)CC2C4)C1 (stereo not given in full) | – | 167 µM (≈ 65.5 µg/mL) | 45.8 µL/min/mg | – | Activity (Plasmodium berghei [13]): 20%
NC1(CNC(=O)O[C@H]2CCC[C@@]3(C2)OOC2(O3)C3CC4CC(C3)CC2C4)CCC1 (stereo not given in full) | 13 days | 162 µM (≈ 65.9 µg/mL) | 24.9 µL/min/mg | – | –
NC1(CNC(=O)O[C@@H]2CCC[C@]3(C2)OOC2(O3)C3CC4CC(C3)CC2C4)COC1 (stereo not given in full) | 8 days | 122 µM (≈ 49.8 µg/mL) | 23.4 µL/min/mg | Non-Toxic | Survival (Plasmodium berghei [5]): 7 days; Activity [6]: Non-Toxic
NC1(CNC(=O)O[C@@H]2CCC[C@]3(C2)OOC2(O3)C3CC4CC(C3)CC2C4)CCC1 (stereo not given in full) | 13 days | 142 µM (≈ 57.7 µg/mL) | 37.4 µL/min/mg | Non-Toxic | –
NC1CCN(C(=O)O[C@@H]2CCC[C@]3(C2)OOC2(O3)C3CC4CC(C3)CC2C4)CC1 (stereo not given in full) | 12 days | 145 µM (≈ 58.9 µg/mL) | – | Non-Toxic | Survival (Plasmodium berghei [5]): 11 days; Activity [6]: Non-Toxic; Activity [14]: Non-Toxic; Survival (Plasmodium berghei [15]): 11 days; Activity [16]: Non-Toxic; Survival (Plasmodium berghei [17]): 12 days; Activity (Plasmodium berghei [13]): 20%
NCCNC(=O)O[C@H]1CCC[C@@]2(C1)OOC1(O2)C2CC3CC(C2)CC1C3 (stereo not given in full) | 30 days | 144 µM (≈ 52.8 µg/mL) | 23.1 µL/min/mg | Non-Toxic | t1/2 [7]: 1.66 h; CL [8]: 66 mL/min/kg; AUClast [9]: 1038 ng·h/mL; Vdss [10]: 2.33 L/kg; F [11]: 43.1%; Activity (Plasmodium berghei [12]): Active
N=S(=O)(CCNC(=O)O[C@H]1CCC[C@@]2(C1)OOC1(O2)C2CC3CC(C2)CC1C3)C1CC1 (stereo not given in full) | 6 days | 234 µM (≈ 106 µg/mL) | 450 µL/min/mg | Non-Toxic | –
(S,S)-dispiro[adamantane-2,3'-[1,2,4]trioxolane-5',1''-cyclohexan]-3''-yl-piperidine-1-carboxylate | – | – | – | – | Survival (Plasmodium berghei [18]): 7 days
NC1(CNC(=O)O[C@H]2CCC[C@@]3(C2)OOC2(O3)C3CC4CC(C3)CC2C4)CC1 (stereo not given in full) | 11 days | 143 µM (≈ 56.1 µg/mL) | 37.4 µL/min/mg | Non-Toxic | Survival (Plasmodium berghei [5]): 11 days; Activity [6]: Non-Toxic
NCCC1CCN(C(=O)O[C@@H]2CCC[C@]3(C2)OOC2(O3)C3CC4CC(C3)CC2C4)CC1 (stereo not given in full) | – | – | – | – | Activity (Plasmodium berghei [13]): 20%
CC1(O)CN(C(=O)O[C@H]2CCC[C@@]3(C2)OOC2(O3)C3CC4CC(C3)CC2C4)C1 (stereo not given in full) | 4 days | 137 µM (≈ 53.9 µg/mL) | – | Non-Toxic | –
CC1(O)CN(C(=O)O[C@@H]2CCC[C@]3(C2)OOC2(O3)C3CC4CC(C3)CC2C4)C1 (stereo not given in full) | 7 days | 71.4 µM (≈ 28.1 µg/mL) | – | Non-Toxic | –
